Results from ChEMBL document CHEMBL3580633, “Benzoxaborole antimalarial agents. Part 4. Discovery of potent 6-(2-(alkoxycarbonyl)pyrazinyl-5-oxy)-1,3-dihydro-1-hydroxy-2,1-benzoxaboroles” (J Med Chem, 2015).

How the values were obtained:
[1] = test system: Plasmodium berghei; test: Antiplasmodial activity against Plasmodium berghei infected in Swiss Webster mouse assessed as mouse survival at 11 mg/kg, po dosed once daily for 4 consecutive days beginning 1 hr after initial infection and measured on day 12 post infection by Giemsa staining method; format: functional
Method in brief: (§1)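 Female Swiss Webster mice (about 20 g) infected ip with 6 × 10^6 P. berghei-infected erythrocytes. Oral gavage once daily for 4 days, starting 1 h after infection. Vehicle PEG300/propylene glycol/water (55/25/20 by weight). Giemsa-smear parasitemia counted daily from day 4. Mice euthanised above 50% parasitemia. Survival followed to day 21, 5 mice per dose, chloroquine 30 mg/kg as reference.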

[2] = test system: Plasmodium falciparum; test: Antimalarial activity against chloroquine-sensitive Plasmodium falciparum 3D7 cultured in human erythrocytes incubated for 72 hrs by [3H]-hypoxanthine incorporation assay; format: functional, organism-based
[3] = Cmax in CD1 mouse at 30 mg/kg, po by HPLC coupled to tandem mass spectrometry; format: ADME, organism-based; parameters: dose 30 mg/kg, route oral; conditions: in vivo
Method in brief: (§2)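 Adult female CD-1 mice were dosed 10 mg/kg by iv injection or 30 mg/kg by oral gavage, with the compound in 100% saline. Blood samples were collected and drug content was measured by HPLC-tandem MS.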

[4] = Tmax in CD1 mouse at 30 mg/kg, po by HPLC coupled to tandem mass spectrometry; format: ADME, organism-based; conditions: in vivo; method in brief: as §2
[5] = AUC (0 to 2 hrs) in CD1 mouse at 30 mg/kg, po by HPLC coupled to tandem mass spectrometry; format: ADME, organism-based; parameters: dose 30 mg/kg, time < 2 hr, route oral; conditions: in vivo; method in brief: as §2
[6] = Terminal half life in CD1 mouse at 30 mg/kg, po by HPLC coupled to tandem mass spectrometry; format: ADME, organism-based; conditions: in vivo, read-out: beta t1/2 (converted); method in brief: as §2
[7] = test system: Mus musculus; test: Oral bioavailability in CD1 mouse at 30 mg/kg by HPLC coupled to tandem mass spectrometry; format: ADME, organism-based; conditions: in vivo; method in brief: as §2
[8] = Clearance in CD1 mouse at 10 mg/kg, iv by HPLC coupled to tandem mass spectrometry; format: ADME, organism-based; conditions: in vivo; method in brief: as §2
[9] = test system: Plasmodium berghei; test: Antiplasmodial activity against Plasmodium berghei infected in Swiss Webster mouse assessed as mouse survival at 100 mg/kg, po dosed once daily for 4 consecutive days beginning 1 hr after initial infection and measured on day 12 post infection by Giemsa staining method; format: functional; method in brief: as §1
[10] = test system: Plasmodium berghei; test: Antiplasmodial activity against Plasmodium berghei infected in Swiss Webster mouse assessed as mouse survival at 100 mg/kg, po dosed once daily for 4 consecutive days beginning 1 hr after initial infection and measured on day 20 post infection by Giemsa staining method; format: functional; method in brief: as §1
[11] = test system: Plasmodium berghei; test: Antiplasmodial activity against Plasmodium berghei infected in Swiss Webster mouse assessed as mouse survival at 3 mg/kg, po dosed once daily for 4 consecutive days beginning 1 hr after initial infection and measured on day 12 post infection by Giemsa staining method; format: functional; method in brief: as §1
[12] = Tmax in CD1 mouse at 5 mg/kg, po by HPLC coupled to tandem mass spectrometry; format: ADME, organism-based; conditions: in vivo
Method in brief: (§3)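 Adult female CD-1 mice received 5 mg/kg by both the iv and the oral-gavage route. Two vehicles were used: PEG 400/dimethylacetamide/water (45/10/45, pH 5.8), or PEG 300/propylene glycol/water (55/25/20, pH 5.9). Blood samples were collected and drug was quantified by HPLC-tandem MS.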

[13] = Volume of distribution at steady state in CD1 mouse at 5 mg/kg, iv by HPLC coupled to tandem mass spectrometry; format: ADME, organism-based; conditions: in vivo, read-out: Vdss; method in brief: as §3
[14] = test system: Mus musculus; test: Cmax in CD1 mouse assessed as 5-(1-hydroxy-1,3-dihydrobenzo[c][1,2]oxaborol-6-yloxy)pyrazine-2-carboxylic acid level at 5 mg/kg, po by HPLC coupled to tandem mass spectrometry; format: ADME, organism-based; parameters: dose 5 mg/kg, route oral; conditions: in vivo
Method in brief: (§4)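 The parent ester was given to adult female CD-1 mice at 5 mg/kg, iv or by oral gavage, in PEG 400/dimethylacetamide/water (45/10/45, pH 5.8). Blood was sampled, and the acid formed from the ester in vivo was quantified by HPLC-tandem MS to derive its PK parameters.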

[15] = test system: Mus musculus; test: Tmax in CD1 mouse assessed as 5-(1-hydroxy-1,3-dihydrobenzo[c][1,2]oxaborol-6-yloxy)pyrazine-2-carboxylic acid level at 5 mg/kg, po by HPLC coupled to tandem mass spectrometry; format: ADME, organism-based; conditions: in vivo; method in brief: as §4
[16] = test system: Mus musculus; test: AUC (0 to infinity) in CD1 mouse assessed as 5-(1-hydroxy-1,3-dihydrobenzo[c][1,2]oxaborol-6-yloxy)pyrazine-2-carboxylic acid level at 5 mg/kg, po by HPLC coupled to tandem mass spectrometry; format: ADME, organism-based; parameters: dose 5 mg/kg, route oral, time infinity; conditions: in vivo; method in brief: as §4
[17] = test system: Mus musculus; test: Oral bioavailability in CD1 mouse assessed as 5-(1-hydroxy-1,3-dihydrobenzo[c][1,2]oxaborol-6-yloxy)pyrazine-2-carboxylic acid level at 5 mg/kg by HPLC coupled to tandem mass spectrometry; format: ADME, organism-based; conditions: in vivo; method in brief: as §4
[18] = test system: Mus musculus; test: AUC (0 to infinity) in CD1 mouse assessed as 5-(1-hydroxy-1,3-dihydrobenzo[c][1,2]oxaborol-6-yloxy)pyrazine-2-carboxylic acid level at 5 mg/kg, iv by HPLC coupled to tandem mass spectrometry; format: ADME, organism-based; parameters: dose 5 mg/kg, route intravenous, time infinity; conditions: in vivo; method in brief: as §4
[19] = test system: Mus musculus; test: Terminal half life in CD1 mouse assessed as 5-(1-hydroxy-1,3-dihydrobenzo[c][1,2]oxaborol-6-yloxy)pyrazine-2-carboxylic acid level at 5 mg/kg, iv by HPLC coupled to tandem mass spectrometry; format: ADME, organism-based; conditions: in vivo; method in brief: as §4
[20] = test system: Plasmodium berghei; test: Antiplasmodial activity against Plasmodium berghei infected in Swiss Webster mouse assessed as mouse survival at 100 mg/kg, po dosed once daily for 4 consecutive days beginning 1 hr after initial infection and measured on day 13 post infection by Giemsa staining method; format: functional; method in brief: as §1
[21] = test system: Plasmodium berghei; test: Antiplasmodial activity against Plasmodium berghei infected in Swiss Webster mouse assessed as mouse survival at 100 mg/kg, po dosed once daily for 4 consecutive days beginning 1 hr after initial infection and measured on day 14 post infection by Giemsa staining method; format: functional; method in brief: as §1
[22] = test system: Plasmodium berghei; test: Antiplasmodial activity against Plasmodium berghei infected in Swiss Webster mouse assessed as mouse survival at 100 mg/kg, po dosed once daily for 4 consecutive days beginning 1 hr after initial infection and measured on day 15 post infection by Giemsa staining method; format: functional; method in brief: as §1
[23] = test system: Plasmodium berghei; test: Antiplasmodial activity against Plasmodium berghei infected in Swiss Webster mouse assessed as mouse survival at 100 mg/kg, po dosed once daily for 4 consecutive days beginning 1 hr after initial infection and measured on day 16 to 19 post infection by Giemsa staining method; format: functional; method in brief: as §1
[24] = test system: Plasmodium berghei; test: Antiplasmodial activity against Plasmodium berghei infected in Swiss Webster mouse assessed as mouse survival at 200 mg/kg, po dosed once daily for 4 consecutive days beginning 1 hr after initial infection and measured on day 4 post infection by Giemsa staining method; format: functional; method in brief: as §1
[25] = test system: Plasmodium berghei; test: Antiplasmodial activity against Plasmodium berghei infected in Swiss Webster mouse assessed as mouse survival at 200 mg/kg, po dosed once daily for 4 consecutive days beginning 1 hr after initial infection and measured on day 5 post infection by Giemsa staining method; format: functional; method in brief: as §1
[26] = test system: Plasmodium berghei; test: Antiplasmodial activity against Plasmodium berghei infected in Swiss Webster mouse assessed as mouse survival at 200 mg/kg, po dosed once daily for 4 consecutive days beginning 1 hr after initial infection and measured on day 7 post infection by Giemsa staining method; format: functional; method in brief: as §1
[27] = test system: Plasmodium berghei; test: Antiplasmodial activity against Plasmodium berghei infected in Swiss Webster mouse assessed as mouse survival at 200 mg/kg, po dosed once daily for 4 consecutive days beginning 1 hr after initial infection and measured on day 9 post infection by Giemsa staining method; format: functional; method in brief: as §1
[28] = test system: Plasmodium berghei; test: Antiplasmodial activity against Plasmodium berghei infected in Swiss Webster mouse assessed as mouse survival at 200 mg/kg, po dosed once daily for 4 consecutive days beginning 1 hr after initial infection and measured on day 10 post infection by Giemsa staining method; format: functional; method in brief: as §1

SMILES: O=C(O)c1cnc(Oc2ccc3c(c2)B(O)OC3)cn1
- survival at 11 mg/kg [1]: 0%
- IC50 [2]: 300 nM
- Cmax [3]: 19500 ng/mL
- Tmax [4]: 15 min
- AUC(0-t) at 2 h [5]: 8620 ng·h/mL
- half-life [6]: 13.8 min
- F [7]: 67%
- clearance [8]: 38.8 mL/min/kg
- survival at 100 mg/kg [9]: 0%

SMILES: COC(=O)c1cnc(Oc2ccc3c(c2)B(O)OC3)cn1
- survival at 100 mg/kg [10]: 0%
- survival at 11 mg/kg [1]: 0%
- survival at 3 mg/kg [11]: 0%
- Tmax [12]: 15 min
- Vd [13]: 0.926 L/kg
- Cmax [14]: 920 ng/mL
- Tmax [15]: 15 min
- AUC [16]: 610 ng·h/mL
- F [17]: 29%
- AUC [18]: 990 ng·h/mL
- beta t1/2 [19]: 7.8 min
- survival at 100 mg/kg [9]: 100%
- survival at 100 mg/kg [20]: 60%
- survival at 100 mg/kg [21]: 40%
- survival at 100 mg/kg [22]: 40%
- survival at 100 mg/kg [23]: 20%

SMILES: NC(=O)c1cnc(Oc2ccc3c(c2)B(O)OC3)cn1
- survival at 200 mg/kg [24]: 100%
- survival at 200 mg/kg [25]: 100%
- survival at 200 mg/kg [26]: 100%
- survival at 200 mg/kg [27]: 40%
- survival at 200 mg/kg [28]: 0%
- Tmax [12]: 15 min
- Vd [13]: 0.973 L/kg
